Tests used:
SK-MEL-5 [1] = experiment: Growth inhibition of human SK-MEL-5 cells assessed as cell growth at 10 uM incubated for 48 hrs by sulforhodamine B assay; format: functional; details: SK-MEL-5, 48 h, read-out: Activity
[2] = Growth inhibition of human HL-60(TB) cells assessed as cell growth at 10^-5 M incubated for 48 hrs by sulforhodamine B assay; format: functional; details: HL-60, 48 h, read-out: Activity
How it was run: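 Cells plated at 5,000–40,000/well according to doubling time and preincubated 24 h at 37 °C, 5% CO₂, with time-zero plates TCA-fixed. Drugs were kept as DMSO concentrates at 400× the top concentration and diluted in medium with 50 µg/ml gentamicin. Five 10-fold or ½-log dilutions were run for 48 h, followed by SRB staining and A515. Percent growth = (Ti−Tz)/(C−Tz)×100, or (Ti−Tz)/Tz×100 when Ti<Tz.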

MDA-MB-435 = experiment: Growth inhibition of human MDA-MB-435 cells assessed as cell growth at 10^-6 M incubated for 48 hrs by sulforhodamine B assay; format: functional; details: MDA-MB-435, 48 h, read-out: Activity
[3] = Growth inhibition of human HCT116 cells assessed as cell growth at 10^-6 M incubated for 48 hrs by sulforhodamine B assay; format: functional; details: HCT-116, 48 h, read-out: Activity
How it was run: (§1)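 Cells seeded at 5,000–40,000/well according to doubling time and preincubated 24 h at 37 °C, 5% CO2. Time-zero plates were TCA-fixed. DMSO concentrate was diluted in medium with 50 µg/ml gentamicin to give five concentrations (10-fold or ½ log steps), then exposed 48 h. Cells were TCA-fixed, stained with 0.4% SRB and read at 515 nm. Percent growth was taken against time-zero and control; GI50, TGI and LC50 derived.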

MDA-MB-231 = experiment: Growth inhibition of human MDA-MB-231 cells assessed as cell growth at 10^-5 M incubated for 48 hrs by sulforhodamine B assay; format: functional; details: MDA-MB-231, 48 h, read-out: Activity
Albumin [4] = molecular target: T1, Albumin (Bos taurus, UniProt P02769); experiment: Binding affinity to bovine serum albumin assessed as enhancement in emission spectra up to 20 uM by fluorescence spectroscopic analysis relative to control; format: ADME; details: cattle, isolated protein
T1 sequence (P02769 whole entry): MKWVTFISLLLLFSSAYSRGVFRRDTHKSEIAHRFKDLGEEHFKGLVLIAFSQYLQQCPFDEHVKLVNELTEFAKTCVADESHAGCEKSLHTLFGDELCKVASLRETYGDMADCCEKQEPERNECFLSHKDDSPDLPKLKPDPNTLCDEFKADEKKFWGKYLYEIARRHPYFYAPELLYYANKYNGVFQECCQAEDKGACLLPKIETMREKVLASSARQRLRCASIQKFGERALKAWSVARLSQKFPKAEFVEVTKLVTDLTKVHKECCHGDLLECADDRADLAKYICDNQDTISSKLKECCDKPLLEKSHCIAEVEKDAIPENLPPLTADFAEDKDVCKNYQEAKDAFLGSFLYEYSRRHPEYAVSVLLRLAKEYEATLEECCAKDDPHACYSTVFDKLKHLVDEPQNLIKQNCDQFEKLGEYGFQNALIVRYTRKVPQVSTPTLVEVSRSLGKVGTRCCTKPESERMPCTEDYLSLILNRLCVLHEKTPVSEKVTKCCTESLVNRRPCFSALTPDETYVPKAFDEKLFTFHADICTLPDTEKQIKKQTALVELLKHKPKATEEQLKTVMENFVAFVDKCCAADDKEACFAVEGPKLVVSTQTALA
How it was run: (§2)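 Fluorescence titration of 10 µM BSA in 0.1 M phosphate buffer pH 7.4 with compound at 0–20 µM, diluted from DMSO stocks. Excitation 280 nm, slit 10 nm, 1 cm quartz cell, 300 K. Changes in the 350 nm Trp emission, new bands near 370–373 nm and isoemissive points are read against BSA alone.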

SK-MEL-5 [5] = experiment: Growth inhibition of human SK-MEL-5 cells assessed as cell growth at 10^-6 M incubated for 48 hrs by sulforhodamine B assay; format: functional; details: SK-MEL-5, 48 h, read-out: Activity
SK-MEL-28 = experiment: Growth inhibition of human SK-MEL-28 cells assessed as cell growth at 10 uM incubated for 48 hrs by sulforhodamine B assay; format: functional; details: SK-MEL-28, 48 h, read-out: Activity
[6] = Growth inhibition of human SNB19 cells assessed as cell growth at 10^-4 M incubated for 48 hrs by sulforhodamine B assay; format: functional; details: SNB-19, 48 h, read-out: Activity
[7] = Growth inhibition of human UO31 cells assessed as cell growth at 10^-7 M incubated for 48 hrs by sulforhodamine B assay; format: functional; details: UO-31, 48 h, read-out: Activity
[8] = Growth inhibition of human UO31 cells incubated for 48 hrs by sulforhodamine B assay; format: functional; details: UO-31, 48 h
How it was run: (§3)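 Cells were plated at 5,000–40,000 per well according to doubling time and preincubated 24 h at 37 °C in 5% CO2; time-zero plates were then TCA-fixed. Five concentrations (10-fold or ½-log dilutions, DMSO stock) were incubated 48 h. Cells were TCA-fixed, stained with 0.4% SRB and read at 515 nm. GI50 was taken where [(Ti−Tz)/(C−Tz)]×100 = 50.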

Albumin [9] = molecular target: T1, Albumin; experiment: Binding affinity to bovine serum albumin assessed as red shift in emission intensity up to 20 uM by fluorescence spectroscopic analysis relative to control; format: ADME; details: cattle, isolated protein; how it was run: as §2
MCF7 = experiment: Growth inhibition of human MCF7 cells assessed as cell growth at 10^-4 M incubated for 48 hrs by sulforhodamine B assay; format: functional; details: MCF7, 48 h, read-out: Activity
[10] = Growth inhibition of human Caki1 cells assessed as cell growth at 10 uM incubated for 48 hrs by sulforhodamine B assay; format: functional; details: CAKI-1, 48 h, read-out: Activity
How it was run: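 Primary screen at one dose (10 µM) across 60 human cancer cell lines. Readout was growth percent relative to untreated control and time-zero.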

NCI-H460 = experiment: Growth inhibition of human NCI-H460 cells assessed as cell growth at 10^-8 M incubated for 48 hrs by sulforhodamine B assay; format: functional; details: NCI-H460, 48 h, read-out: Activity
Malme-3M = experiment: Growth inhibition of human MALME-3M cells incubated for 48 hrs by sulforhodamine B assay; format: functional; how it was run: as §3
[11] = Growth inhibition of human OVCAR4 cells assessed as cell growth at 10^-5 M incubated for 48 hrs by sulforhodamine B assay; format: functional; details: OVCAR-4, 48 h, read-out: Activity
[12] = Growth inhibition of human SNB75 cells incubated for 48 hrs by sulforhodamine B assay; format: functional; details: SNB-75, 48 h; how it was run: as §3
[13] = Growth inhibition of human Hs 578T cells assessed as cell growth at 10 uM incubated for 48 hrs by sulforhodamine B assay; format: functional; details: read-out: Activity
[14] = Growth inhibition of human HOP92 cells assessed as cell growth at 10^-5 M incubated for 48 hrs by sulforhodamine B assay; format: functional; details: HOP-92, 48 h, read-out: Activity
[15] = Growth inhibition of human HOP92 cells assessed as cell growth at 10^-4 M incubated for 48 hrs by sulforhodamine B assay; format: functional; details: HOP-92, 48 h, read-out: Activity
[16] = Growth inhibition of human SW620 cells incubated for 48 hrs by sulforhodamine B assay; format: functional; details: SW-620, 48 h; how it was run: as §3
EKVX = experiment: Growth inhibition of human EKVX cells assessed as cell growth at 10^-8 M incubated for 48 hrs by sulforhodamine B assay; format: functional; details: read-out: Activity; how it was run: as §1
[17] = Growth inhibition of human HOP62 cells assessed as cell growth at 10^-8 M incubated for 48 hrs by sulforhodamine B assay; format: functional; details: HOP-62, 48 h, read-out: Activity
[18] = Growth inhibition of human HOP92 cells assessed as cell growth at 10^-6 M incubated for 48 hrs by sulforhodamine B assay; format: functional; details: HOP-92, 48 h, read-out: Activity
[19] = read-out: LC50 (the source's name)
[20] = read-out: pLC50 (the source's name) (converted)

**Q.** Which results are given for `Clc1ccc(-c2nc(Nc3ccc(-c4nc5ccccc5[nH]4)cc3)nc(N3CCOCC3)n2)cc1`?
**A.** growth at 10 µM (SK-MEL-5 [1]): -97.6%; growth at 10 µM [2]: -71%; growth at 1 µM (MDA-MB-435): 36%; growth at 1 µM [3]: -80%; growth at 10 µM (MDA-MB-231): -76%; Activity (Albumin [4]): 49.1%; growth at 1 µM (SK-MEL-5 [5]): 93%; growth at 10 µM (SK-MEL-28): -84.7%; growth at 100 µM [6]: 1%; growth at 0.1 µM [7]: 92%; GI50 ([8]; read-out: GI50): 1510 nM; TGI ([8]; read-out: TGI): 3030 nM; GI50 ([8]; read-out: pGI50 (converted)): 1510 nM; TGI ([8]; read-out: pTGI (converted)): 3020 nM; Activity (Albumin [9]): 22 nm; growth at 100 µM (MCF7): -17%; growth at 10 µM [10]: -93.6%; growth at 0.01 µM (NCI-H460): 101%; GI50 (Malme-3M; read-out: GI50): 2100 nM; TGI (Malme-3M; read-out: TGI): 3860 nM; GI50 (Malme-3M; read-out: pGI50 (converted)): 2090 nM; TGI (Malme-3M; read-out: pTGI (converted)): 3890 nM; growth at 10 µM [11]: -86%; GI50 ([12]; read-out: GI50): 1750 nM; TGI ([12]; read-out: TGI): 3250 nM; GI50 ([12]; read-out: pGI50 (converted)): 1740 nM; TGI ([12]; read-out: pTGI (converted)): 3240 nM; growth at 10 µM [13]: -40.2%; growth at 10 µM [14]: -90%; growth at 100 µM [15]: -67%; GI50 ([16]; read-out: GI50): 186 nM; CC50 [16, 19]: 742 nM; TGI ([16]; read-out: TGI): 372 nM; GI50 ([16]; read-out: pGI50 (converted)): 186 nM; CC50 [16, 20]: 741 nM; TGI ([16]; read-out: pTGI (converted)): 372 nM; growth at 0.01 µM (EKVX): 90%; growth at 0.01 µM [17]: 91%; growth at 1 µM [18]: 68%

**Q.** Which results are given for `c1ccc2[nH]c(-c3ccc(Nc4nc(N5CCCCC5)nc(N5CCOCC5)n4)cc3)nc2c1`?
**A.** growth at 10 µM (SK-MEL-5 [1]): -90.8%; growth at 10 µM [2]: -31%; growth at 1 µM (MDA-MB-435): 95%; growth at 1 µM [3]: 95%; growth at 10 µM (MDA-MB-231): -13%; Activity (Albumin [4]): 49.74%; growth at 1 µM (SK-MEL-5 [5]): 97%; growth at 10 µM (SK-MEL-28): -30.2%; growth at 100 µM [6]: -1%; growth at 0.1 µM [7]: 86%; LC50 [8]: > 100000 nM; GI50 ([8]; read-out: GI50): 2000 nM; TGI ([8]; read-out: TGI): 5140 nM; GI50 ([8]; read-out: pGI50 (converted)): 2000 nM; CC50 [8, 20]: > 100000 nM; TGI ([8]; read-out: pTGI (converted)): 5130 nM; Activity (Albumin [9]): 25 nm; growth at 100 µM (MCF7): -5%; growth at 10 µM [10]: -46.9%; growth at 0.01 µM (NCI-H460): 101%; GI50 (Malme-3M; read-out: GI50): 1870 nM; CC50 (Malme-3M; [19]): 6810 nM; TGI (Malme-3M; read-out: TGI): 3570 nM; GI50 (Malme-3M; read-out: pGI50 (converted)): 1860 nM; CC50 (Malme-3M; [20]): 6760 nM; TGI (Malme-3M; read-out: pTGI (converted)): 3550 nM; growth at 10 µM [11]: 22%; GI50 ([12]; read-out: GI50): 2100 nM; CC50 [12, 19]: > 100000 nM; TGI ([12]; read-out: TGI): 16900 nM; GI50 ([12]; read-out: pGI50 (converted)): 2090 nM; CC50 [12, 20]: > 100000 nM; TGI ([12]; read-out: pTGI (converted)): 17000 nM; growth at 10 µM [13]: -12.6%; growth at 10 µM [14]: -54%; growth at 100 µM [15]: -71%; GI50 ([16]; read-out: GI50): 2340 nM; CC50 [16, 19]: 74700 nM; TGI ([16]; read-out: TGI): 5870 nM; GI50 ([16]; read-out: pGI50 (converted)): 2340 nM; CC50 [16, 20]: 74100 nM; TGI ([16]; read-out: pTGI (converted)): 5890 nM; growth at 0.01 µM (EKVX): 93%; growth at 0.01 µM [17]: 96%; growth at 1 µM [18]: 95%

— ChEMBL document CHEMBL3808334, “Synthesis and in vitro evaluation of novel triazine analogues as anticancer agents and their interaction studies with bovine serum albumin” (Eur J Med Chem, 2016)
